IC50 data for 19 compounds are collected here from PubChem BioAssay AID635 (SRMLSC, 2007).

The test relates to E. coli BW25113 growth inhibition, OD615. The experiment in a line: growth inhibition of wild-type E. coli BW25113 pool, dose response, OD615 (AID 635).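 Also: growth measured after 20 h with compound at 37 °C.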 The note with it: pooled mutant strains. In a few lines: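 Material: Keio BW25113 knockout pool, 1,275 strains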
Usually IC50 stands for the point on the concentration scale where inhibition reaches its midpoint. Turning to `CCCCNc1cc(C)nc(NCc2ccccc2)n1`, the IC50 is 98.5 µM.
On to `CC(=O)OCC1=C(C(=O)O)N2C(=O)[C@@H](NC(=O)Cc3cccs3)[C@H]2SC1`, for which the IC50 was 10.5 µM.
Under `CCC(=O)N1CCN(c2cc3c(cc2F)c(=O)c(C(=O)O)cn3CC)CC1` stands 4.01 µM; under `c1ccc(-c2cccc(-c3ccccn3)n2)nc1`, 41.8 µM; under `CN(C)[C@@H]1C(=O)C(C(N)=O)=C(O)[C@@]2(O)C(=O)C3=C(O)c4c(O)ccc(Cl)c4[C@@H](O)[C@H]3C[C@@H]12`, 0.579 µM.
For the compound `COc1cc(Cc2cnc(N)nc2N)cc(OC)c1OC`, the IC50 was 0.595 µM.
To `CC(=O)c1c(C)n([O-])c2ccccc2[n+]1=O` belongs 48.6 µM; to `CCn1cc(C(=O)NCc2ccc3c(c2)OCO3)c(=O)c2cc(F)c(N3CCN(C)CC3)cc21`, 28.6 µM.
Under `Oc1c(CN2CCCCC2)cc(Br)c2cccnc12` stands 37.5 µM; under `CN1CCN(c2c(F)cc3c(=O)c(C(=O)O)cn4c3c2SCC4)CC1`, 1.11 µM; under `COc1ccc(OCC(O)CNc2ccc(Br)cc2)cc1` (centres undefined), 102 µM.
For the compound `COc1c(N2CCNC(C)C2)c(F)cc2c(=O)c(C(=O)O)cn(C3CC3)c12` (centres undefined), the IC50 is less than 0.195 µM.
With `C=CCNc1ncnc2c1[nH]c1ccc(C)cc12`, the IC50 was 41.7 µM.
Consider `NC1C2CN(c3nc4c(cc3F)c(=O)c(C(=O)O)cn4-c3ccc(F)cc3F)CC12` (centres undefined), for which the IC50 is 0.006 µM.
As for `CCn1cc(C(=O)O)c(=O)c2cc(F)c(N3CCN(C(=O)Nc4ccccc4)CC3)cc21`, the IC50 is 4.05 µM.
Under `O=S1(=O)Nc2c(ccc3cccnc23)-c2ccccc21` stands 20.3 µM; under `O=c1ccsn1Cc1ccccc1`, 34.6 µM; under `CCCCOc1ccc(NC2=NC3(CCCCC3)N=C(N)N2)cc1`, 41 µM.
To `CO[C@@]1(NC(=O)Cc2cccs2)C(=O)N2C(C(=O)O)=C(COC(N)=O)CS[C@@H]21` belongs 9.78 µM.
